Data on 4 compounds can be found in publication PMC9826503 (Chemmedchem, 2022).

The subject of data set [1] is HeLa cervical cancer cell line. The data set can be described thus: Resazurin cytotoxicity assay, HeLa. Format: cell-based.
Data set [2] has as its system HCC70 triple negative breast cancer cell line. The data set can be described thus: Resazurin cytotoxicity assay, HCC70. Type of data set: cell-based. Conditions: for IC50: read-out: HCC70 IC50 and SD. A general note: Alamar Blue is a resazurin reagent that responds to reducing activity.
The test system of data set [3] is MCF-7 hormone responsive breast cancer cell line. The data set can be described thus: Resazurin cytotoxicity assay, MCF-7. Format: cell-based. Conditions: for IC50: read-out: MCF-7 IC50 and SD.
The subject of data set [4] is non-tumorigenic breast epithelial cell line MCF12A. Nature of the data set: Resazurin cytotoxicity assay, MCF-12A. Format: cell-based. The following applies: read-out: MCF-12A IC50 and SD.
The test system of data set [5] is cancer cell lines (HeLa, HCC70, MCF-7). Nature of the data set: Resazurin cytotoxicity assay, cancer cell lines as a group. Format: cell-based. Conditions: read-out: IC50 values against the cancer cells. In outline: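 HeLa, HCC70 and MCF-7 cells seeded at 5000 cells/well and left to attach overnight (37 °C, 9 % CO2). Treated 96 h with test compound (15.63–500.00 μM), 2 % (v/v) DMSO vehicle, or paclitaxel control (0.16–500 nM). Resazurin then added for 2–4 h; fluorescence read at ex 560/em 590 nm. Done in triplicate; IC50 by non-linear regression.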

Data set [6] addresses T1, recombinant human topoisomerase I (Homo sapiens, UniProt P11387).
T1 sequence (P11387 1-765): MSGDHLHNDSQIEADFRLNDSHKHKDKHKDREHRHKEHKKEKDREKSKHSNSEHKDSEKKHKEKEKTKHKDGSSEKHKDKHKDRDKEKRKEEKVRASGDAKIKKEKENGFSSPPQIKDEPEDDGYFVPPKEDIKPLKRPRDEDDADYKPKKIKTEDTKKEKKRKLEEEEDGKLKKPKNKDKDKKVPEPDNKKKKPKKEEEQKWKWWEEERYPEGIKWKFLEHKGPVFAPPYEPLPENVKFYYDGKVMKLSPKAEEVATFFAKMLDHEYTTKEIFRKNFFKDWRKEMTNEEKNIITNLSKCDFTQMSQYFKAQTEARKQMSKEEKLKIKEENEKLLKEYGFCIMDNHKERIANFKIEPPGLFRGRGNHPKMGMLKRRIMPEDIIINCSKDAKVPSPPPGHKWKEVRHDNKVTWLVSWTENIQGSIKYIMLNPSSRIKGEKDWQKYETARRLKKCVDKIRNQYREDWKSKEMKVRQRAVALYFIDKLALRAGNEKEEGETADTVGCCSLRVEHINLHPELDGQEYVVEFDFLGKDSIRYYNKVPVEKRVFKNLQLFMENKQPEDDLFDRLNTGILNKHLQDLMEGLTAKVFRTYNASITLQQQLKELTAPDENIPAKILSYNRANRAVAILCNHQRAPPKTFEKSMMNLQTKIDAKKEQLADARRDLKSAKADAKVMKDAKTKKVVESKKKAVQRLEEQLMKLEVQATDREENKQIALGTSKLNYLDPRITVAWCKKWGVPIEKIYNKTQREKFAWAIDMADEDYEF
Nature of the data set: Topoisomerase I inhibition. Type of data set: biochemical.

Data set [7] deals with human genomic DNA (gDNA). Nature of the data set: Agarose gel electrophoresis, ethidium bromide displacement from gDNA. Type of data set: binding. In outline: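 Human genomic DNA (100 ng) was incubated with test compound at 50 or 200 μM for 4 hours at 37 °C, alongside a 2 % (v/v) DMSO control and a cisplatin (200 μM) control. Mixtures with loading dye were run on a 0.8 % (w/v) agarose gel containing ethidium bromide, 45 min at 90 V in 1× TAE (40 mM Tris-acetate, 1 mM EDTA). Bands were imaged, and EtBr staining intensity was compared across lanes.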

For data set [8], the system named is calf thymus DNA. The data set can be described thus: Methylene blue DNA competition assay. Format: binding. The following applies: 50 and 200 μM, 100 ng calf thymus DNA, 15 μg/mL methylene blue. In outline:
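Each 100 μL reaction held methylene blue (15 μg/mL), calf thymus DNA (100 ng) and test compound (50 or 200 μM) in MilliQ water, with a 0.05 % (v/v) DMSO vehicle control. Mixtures were incubated 10 minutes at room temperature in the dark. An emission scan was then recorded under fixed excitation. Runs were done in triplicate.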

The target in data set [9] is T2, bovine serum albumin (BSA) (Bos taurus, UniProt P02769). The data set can be described thus: BSA UV-Vis absorption titration. The following applies: 280 nm. Type of data set: binding. In outline: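 BSA (~20 μM, PBS pH 7.2; concentration set from ε280 = 43824 M−1 cm−1) titrated with test compound (0–~380 μM; stocks in MeOH). Equal compound volumes added to the sample and reference cells; each mixture incubated 2 min. BSA absorbance at 280 nm fitted to a double-reciprocal plot of 1/(A0−A) vs 1/[compound]. kapp taken as the intercept/slope ratio.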

In data set [10] the target is T2, bovine serum albumin (BSA). Nature of the data set: BSA fluorescence quenching titration, with and without site markers. Type of data set: binding. In outline: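 Emission spectra of BSA recorded at 293 K during titration with increasing test compound. Excitation 280 nm, emission 300–500 nm, slits 5 nm. Intensities corrected for inner filter effect using absorbances at the excitation and emission maxima. KSV from Stern-Volmer fit; kq = KSV/τ0, τ0 10−8 s. Site-marker runs: warfarin (site I) or ibuprofen (site II) added equimolar to BSA (each 5 μM) before titration.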

A short description of data set [11]: Time-dependent stability studies by UV-Vis spectrophotometry. Type of data set: physicochemical. The following applies: 10^−5 M, 1 hour intervals for 24 hours. In outline:
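Test compound was dissolved at 10−5 M in anhydrous DMSO at room temperature and filtered. UV-Vis spectra were then recorded hourly over 24 hours.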

Setting [12] is: (IC50 value in MCF12-A)/(IC50 value in cancer cell line).
Setting [13] is: Ibuprofen site marker (site II).
Where [14] appears, read: No Site marker, KSV=kq τ0, τ0 10^−8 s.
Where [15] appears, read: 96 hours, non-cancerous control.

Where two headings read alike, the source gives them in different places.

T2 sequence (P02769 25-607): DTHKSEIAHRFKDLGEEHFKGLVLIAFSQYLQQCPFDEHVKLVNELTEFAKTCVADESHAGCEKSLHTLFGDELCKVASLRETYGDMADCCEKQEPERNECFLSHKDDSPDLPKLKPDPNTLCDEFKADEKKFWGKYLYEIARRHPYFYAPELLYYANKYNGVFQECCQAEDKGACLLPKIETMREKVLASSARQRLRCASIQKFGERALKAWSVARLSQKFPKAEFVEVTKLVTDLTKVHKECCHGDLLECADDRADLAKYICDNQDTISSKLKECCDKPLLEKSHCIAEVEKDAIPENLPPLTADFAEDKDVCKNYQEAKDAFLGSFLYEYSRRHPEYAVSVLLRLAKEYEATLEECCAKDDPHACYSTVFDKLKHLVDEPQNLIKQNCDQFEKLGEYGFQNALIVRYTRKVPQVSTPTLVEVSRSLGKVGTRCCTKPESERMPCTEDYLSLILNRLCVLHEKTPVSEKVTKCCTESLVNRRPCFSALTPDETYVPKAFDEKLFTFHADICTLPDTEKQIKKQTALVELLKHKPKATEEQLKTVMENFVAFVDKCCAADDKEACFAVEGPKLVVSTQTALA

Regarding `CC(=O)O[C@H]1C(=O)[C@@]2(C)[C@H]([C@H](OC(=O)c3ccccc3)[C@]3(O)C[C@H](OC(=O)[C@H](O)[C@@H](NC(=O)c4ccccc4)c4ccccc4)C(C)=C1C3(C)C)[C@]1(OC(C)=O)CO[C@@H]1C[C@@H]2O` [Paclitaxel, paclitaxel, reference compound], in data set [1] (setting [12]), the “SI (selectivity index), HeLa” value was 5.96. Further, the “SI (selectivity index), HCC70” value in data set [2] (setting [12]) came out at 4.12. Besides, the IC50 in data set [2] (Homo sapiens, HCC70, 96 h) was 0.00392 ± 0.00103 µM; in data set [3] (Homo sapiens, MCF7, 96 h), 0.0024 ± 0.00111 µM; in [4] (Homo sapiens, MCF-12A, 96 h), 0.0162 ± 0.00108 µM; in data set [5], 0.0024 to 0.00392 µM. The “SI (selectivity index), MCF-7” value in data set [3] (setting [12]) came to 6.73.

As for `CC[C@@]1(O)C(=O)OCc2c1cc1n(c2=O)Cc2cc3ccccc3nc2-1` [camptothecin, reference compound], in data set [6] (200 μM), the “Inhibition of Topo I activity” value is listed as “failed to inhibit the enzyme”.

On to “cis‐Cl, trans‐P‐[RuCl2(PPh3)2(btm)] [Compound 3]”, for which the “Intensity of EtBr stained gDNA band” value in data set [7] (higher concentration (200 μM)) is given as “considerable dose‐dependent reduction in intensity”. Also, the “Competition with methylene blue for DNA binding (intercalation)” value in data set [8] is recorded as “no effect on the ability of methylene blue to bind to the DNA”. Further, the “Inhibition of Topo I activity” value in data set [6] (50 μM) is “complete inhibition of Topo I”. Moreover, the “apparent association constant (kapp)” value in data set [9] is 18900 M⁻¹. The “K SV” value was 9130 M⁻¹ in [10] (setting [13]), 69500 M⁻¹ in data set [10] (No Site marker) and 1290 M⁻¹ in data set [10] (Warfarin site marker (site I)). The k q amounted to 9.13e+11 M⁻¹ s⁻¹ in [10] (setting [13]), 6.95e+12 M⁻¹ s⁻¹ in data set [10] (setting [14]) and 1.29e+11 M⁻¹ s⁻¹ in data set [10] (Warfarin site marker (site I)). The IC50 in data set [1] (read-out: HeLa IC50 and SD, 96 hours) came to 6.29 ± 1.1 µM; in [3] (96 hours), 8.87 ± 1.12 µM; in data set [4] (setting [15]), 36.5 ± 1.08 µM. The “Stability in anhydrous DMSO (UV-Vis spectral changes)” value in [11] is “blue‐shifted and decreasing MLCT band at 525 nm and an emerging MLCT band at 437 nm”.

For “trans‐P‐[RuCl(PPh3)2(pmt)]Cl [Compound 1]”, the “Intensity of EtBr stained gDNA band” value in [7] (higher concentration (200 μM)) was “considerable dose‐dependent reduction in intensity”; in data set [7] (lower concentration (50 μM), relative to DMSO control), “decreases in the intensity of the EtBr stained gDNA”. In addition, in data set [8], the “Competition with methylene blue for DNA binding (intercalation)” value was “competitively bind to the calf thymus DNA in a concentration‐dependent manner”. For the same compound, in data set [6] (50 and 200 μM), the “Inhibition of Topo I activity” value is on record as “inhibited Topo I activity”. Moreover, the “apparent association constant (kapp)” value in [9] came out at 90200 M⁻¹. The “K SV” value is 1360 M⁻¹ in data set [10] (setting [13]), 88400 M⁻¹ in [10] (No Site marker) and 2090 M⁻¹ in data set [10] (Warfarin site marker (site I)). The k q was 1.36e+11 M⁻¹ s⁻¹ in data set [10] (setting [13]), 8.84e+12 M⁻¹ s⁻¹ in data set [10] (setting [14]) and 2.09e+11 M⁻¹ s⁻¹ in [10] (Warfarin site marker (site I)). The “fold less cytotoxic towards HCC70 compared to MCF-7” value in [2] (HCC70 versus MCF-7) is reported as “more than 10 fold”. Also, the half-inhibitory concentration (IC50) turned out to be 75.5 µM in [2] (96 hours), 5.2 µM in [3] (96 hours) and 60.1 µM in [4] (setting [15]). For the same compound, the “Stability in anhydrous DMSO (UV-Vis spectral changes)” value in [11] is “noticeable alterations in the electronic spectrum”.

Usually IC50 stands for the concentration needed to halve the response being measured.
